# Source: PubChem
# Shown are actives, neighbours in structure and some others; about 2.8% of the full set was active somewhere.
# NPY1 pot ag = human NPY-Y1 potentiation or agonism, primary screen; P25929; NPY-Y1 expressing cells, potentiator/agonist activation; activation, % at 3.6 µM; 0.37% of 220,000 active; in the data active = activation above about 33%, passing the limit was not always enough;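 also: cells stimulated with NPY at EC10 then isoproterenol at EC100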
# Target sequence (P25929 whole entry, looked up): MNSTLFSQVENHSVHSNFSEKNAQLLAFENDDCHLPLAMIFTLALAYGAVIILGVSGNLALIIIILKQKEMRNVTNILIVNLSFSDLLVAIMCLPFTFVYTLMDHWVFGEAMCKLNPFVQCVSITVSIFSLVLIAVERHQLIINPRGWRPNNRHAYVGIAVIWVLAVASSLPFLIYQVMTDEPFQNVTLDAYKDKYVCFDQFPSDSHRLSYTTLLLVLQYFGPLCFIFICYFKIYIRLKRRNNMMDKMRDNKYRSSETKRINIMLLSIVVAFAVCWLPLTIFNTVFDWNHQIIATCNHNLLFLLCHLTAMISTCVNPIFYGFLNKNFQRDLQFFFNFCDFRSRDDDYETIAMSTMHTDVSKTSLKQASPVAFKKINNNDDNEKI
# EP2 antag = blocks the human prostaglandin E2 receptor EP2; C6 glioma cells expressing human EP2, cAMP TR-FRET; cells stimulated with saturating PGE2; 0.52% of 260,000 active; inhibition, % at 25 µM;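 active = percent inhibition above 40 after rounding to a whole number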;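 also: rat C6 glioma host cells with rolipram phosphodiesterase inhibitor present; the protocol text gives 20 µM as final concentration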
# EP2 modulator = EP2 receptor (human) modulation; P43116; induction, % at 25 µM; 0.83% of 260,000 active; EP2-expressing cells, cAMP HTRF FRET, PGE2 co-stimulation;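 active = compounds whose cAMP rise, as percent of the full-agonist control response, exceeds 60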;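 also: rat C6 glioma line stably carrying human EP2 under a CMV promoter; the protocol text gives 20 µM as final concentration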
# NPY-Y1 antag = antagonists of human neuropeptide Y receptor Y1 | HEK293-CNG Y1 cells, membrane potential fluorescence; NPY at EC95, then isoproterenol | inhibition, % at 3.6 µM | 1% of 200,000 active | AID 1040;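 active = inhibition above the campaign mean inhibition of all tested compounds plus 3 SD, cut at about 20% in these data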
#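 Material: Y1- and CNG-channel-expressing HEK293 cells / Probe or stimulus: NPY 25 nM then isoproterenol 1 µM plus Ro 20-1724 25 µM / Doses: 3.6 µM single dose, DMSO 0.4% / Schedule: compound incubation 1 h at room temperature, readout 45 min post-stimulation / Signal: membrane potential fluorescence / Benchmarks: isoproterenol-only wells as full block versus NPY-plus-isoproterenol wells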
# NPY2 pot ag = potentiates or activates human NPY-Y2 receptor | P49146 | cells expressing NPY-Y2, potentiator/agonist read-out | activation, % at 3.6 µM | 0.45% of 220,000 active | AID 1359; in the data active = activation above about 27%;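 also: cells stimulated with NPY near EC25 plus isoproterenol at EC100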
# NPY-Y2 antag = blocks the human neuropeptide Y Y2 receptor. P49146. inhibition, % at 2.7 µM. NPY-Y2 expressing cells, antagonist mode. 0.99% of 140,000 active. AID 793; in the data active = inhibition above about 17%
# Numbers stand for hits; - = inactive; . = not tested or not shown; ! = not confirmed by another sample.
SMILES,NPY1 pot ag,EP2 antag,EP2 modulator,NPY-Y1 antag,NPY2 pot ag,NPY-Y2 antag
CCN1/C(=C/c2ccc3cc(C)ccc3[n+]2CC)Sc2ccccc21,-,55,-,-,-,-
CN(CCc1ccccn1)c1ccc2c(c1)C(=O)c1ccccc1-2,.,74.6,-,.,.,.
c1ccc(-c2cc(-c3ccc(N4CCOCC4)cc3)nc3ccccc23)cc1,-,-,-,-,-,-
Cc1ccc(NC(=O)c2ccc(Cl)c(N3C(=O)C=CC3=O)c2)cc1,-,125,-,-,-,-
Cc1cccc2cc(C#N)c(N3CCC(C)CC3)nc12,.,-,77.4,.,.,.
Cc1ccccc1C(=O)c1c[nH]c(C(N)=O)c1,111,-,-,-,-,-
CCCCCC1CCC(C(=O)O)CC1 (stereo not drawn),-,-,-,26,-,-
O=S(=O)(Nc1nccs1)c1ccc(Br)cc1,-,-,-,-,-,.
O=C(CN(CC1CCCO1)C(=O)CCC(=O)Nc1nccs1)NCCc1ccccc1 (stereo not drawn),.,-,-,.,.,.
COC(=O)c1sc(-c2ccc(Cl)cc2)cc1NC(=O)c1ccccc1C(=O)O,-,53,-,.,-,.
Cc1cc(-c2cn[nH]c2C2CCCN(CC(=O)NCc3cccs3)C2)on1 (stereo not drawn),.,.,-,.,.,.
Cc1nc2c(c(=O)[nH]1)CCN(CCC(C)c1ccccc1)C2 (stereo not drawn),.,-,-,.,.,.
CC(C)CCC[C@@H](C)[C@@H]1CC[C@@H]2[C@H]3CC[C@H]4C[C@@H](N)CC[C@]4(C)[C@@H]3CC[C@]21C,.,40.5,-,.,.,.
CC[n+]1c(/C=C2\Sc3ccccc3N2C)ccc2cccc(C)c21,-,107,-,-,-,.
CCCC(=O)N(CCN(Cc1ccccc1)C(=O)CCC)Cc1ccccc1,-,-,-,55.9,-,24.7
Cn1c(N2CCC(C(=O)NC3CCCC3)CC2)nc2ccccc21,.,.,-,.,.,.
CC(C)Cn1cnc2c(SCc3ccccn3)nc(N)nc21,.,-,-,.,.,.
Clc1ccc(CN2C3=NCCCN3c3ccccc32)cc1Cl,-,-,-,21.2,-,.
CC1(C)N=C(N)N=C(N)N1c1cccc(OCc2cccc([N+](=O)[O-])c2)c1,.,47.4,-,.,.,.
O=C(O)CCCn1cc(NC(=O)c2cc(F)c(F)cc2Cl)cn1,-,-,61,-,-,.
COc1ccc(-c2nc3n(c2NC(C)(C)C)CCN(C(=O)c2cnccn2)C3)cc1,.,.,-,.,.,.
CCCCCCCCCCCC1=C(O)C(=O)C=C(O)C1=O,.,65!,-,.,.,.
O=C(Nc1ccc(Cl)cc1)c1csc(-c2ccncc2)n1,-,-,-,-,-,.
Nc1nc(Nc2ccccc2F)nc(NCc2ccccc2)c1[N+](=O)[O-],-,-,76,.,-,.
Cc1ccc(C(=O)c2c(C)oc3c2C(=O)C(=O)c2ccccc2-3)cc1,-,55,-,-,-,-
SMILES,NPY1 pot ag,EP2 antag,EP2 modulator,NPY-Y1 antag,NPY2 pot ag,NPY-Y2 antag
c1ccc(-c2csc3ncnc(N4CCOCC4)c23)cc1,-,-,-,-,-,.
Cc1ccc(C2C(C#N)=C(N)Oc3n[nH]c(-c4cccs4)c32)s1 (stereo not drawn),-,44!,-,-,-,-
Cc1ccc2c(c1)/C(=N/OS(=O)(=O)c1ccccc1)CCS2,-,-,.,-,-,-
CCCCCCc1nnc(NC(=O)OCC)s1,-,-,-,-,-,-
c1ccc2c(c1)CCN(c1nc(CN3CCOCC3)nc3sc4c(c13)CCCC4)C2,-,-,-,23,-,23
O=C(Cn1c2ccccc2c2ccccc21)NCCc1nc(-c2ccncc2)n[nH]1,.,-,-,.,.,.
CCc1cccc(CC)c1NC(=O)CSc1nnc(-c2ccoc2C)n1CCOC,.,-,-,.,.,.
Cn1ccnc1Sc1nc(Nc2cccc(Cl)c2)nc(N2CCOCC2)n1,-,-,61,-,-,-
CCCCC[C@H](O)/C=C/[C@@H]1[C@@H](C/C=C\CCCC(=O)O)[C@@H](O)C[C@H]1O,-,-,102,-,-,-
COc1ccc([C@H](C)NC[C@H](O)c2ccc(O)c(NC=O)c2)cc1,59,-,81,-,79,.
CC(=O)c1cccc(S(=O)(=O)N2CCC(n3cnc4cccnc43)CC2)c1,.,-,-,.,.,.
Cc1ccc(NC(=O)C2=C(c3ccccc3)S(=O)(=O)CCS2(=O)=O)cc1,56,-,-,-,55,.
CCc1cc2c(C)cc(C)cc2nc1SCC(=O)NCc1ccc2c(c1)OCO2,.,-,72,.,.,.
CC(=O)Oc1ccc(N2C(=O)C3C4C=CC(CO)(O4)C3C2=O)cc1 (stereo not drawn),-,-,-,-,-,-
COc1ccc(CNCc2cccc(Oc3ccccc3)c2)cc1,-,-,-,21,-,.
COCCN(CCOC)c1ncnc2c1cnn2-c1ccccc1,.,-,78,.,.,.
O=C(CC(c1ccccc1)c1ccccc1)Nc1nn[nH]n1,-,-,-,-,-,.
CC[C@H](C)C(=O)O[C@H]1CCC=C2C=C[C@H](C)[C@H](CC[C@@H]3C[C@@H](O)CC(=O)O3)[C@H]21,-,-,-,-,-,.
O=C(CN1C(=O)C2C3C=CC(C3)C2C1=O)Nc1ccc(C(=O)O)cc1 (stereo not drawn),-,-,-,-,-,-
Oc1cc(CN2COc3ccccc32)c(O)cc1CNC1CCCCC1,.,118,-,.,.,.
N#Cc1c(-c2ccc3c(c2)OCO3)cc(-c2ccccc2)nc1N,.,-,66,.,.,.
COc1ccccc1C(=O)Nc1ccc(N2CCN(C(=O)C(C)C)CC2)c(Cl)c1,.,-,-,.,.,.
Cc1nc(N)ncc1C(=O)O,.,-,-,.,.,.
CCc1n(CC(O)COc2ccc(C(C)=O)cc2)c2ccccc2[n+]1C (stereo not drawn),.,-,-,.,.,.
O=C(Nc1ccc2oc(-c3cccnc3)nc2c1)c1ccco1,-,-,-,-,-,-
SMILES,NPY1 pot ag,EP2 antag,EP2 modulator,NPY-Y1 antag,NPY2 pot ag,NPY-Y2 antag
COc1cc2cc(C)c(SC)nc2cc1OC,.,-,-,.,.,.
N#CSc1cnc(N)s1,.,111,-,.,.,.
NC(=O)NCCCC1NC(=S)N(c2ccccc2)C1=O (stereo not drawn),.,-,-,.,.,.
COc1cc(C(=O)NCCc2c[nH]c3ccccc23)ccc1OCc1c(C)noc1C,-,88,-,-,-,.
c1ccc(-c2cc(N3CCOCC3)nc(-c3ccccc3)n2)cc1,-,-,-,-,-,-
Cc1ccnc(SCC(=O)Nc2ccccc2Cl)n1,.,-,-,.,.,.
Cc1nn(CC(=O)N2CCCC(C)C2)c(=O)c2cc3occc3n12 (stereo not drawn),.,-,-,.,.,.
Cc1cccc(-c2nc3ccccc3c(=O)n2NC(=O)/C=C/c2ccc([N+](=O)[O-])cc2)c1,-,-,-,80.3,-,104.5
